Among the data in ChEMBL document CHEMBL1159052 (Bioorg Med Chem, 2010) are Ki and IC50 values, retold here.

pIC50, pKi: −log10 of the molar value.

Assay [1] deals with Sodium-dependent serotonin transporter (Rattus norvegicus, UniProt P31652). Nature of the assay: Inhibition of [3H]5HT uptake at SERT in rat brain hippocampal synaptosomes by liquid scintillation spectrophotometry. Type of assay: subcellular, Hippocampus. Put shortly: (§1)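 Synaptosomes were striatal for [3H]DA and hippocampal for [3H]5-HT, as P2 pellets in oxygenated Krebs with pargyline and ascorbate (pH 7.4), protein 400 μg/ml. Drug at […] was preincubated 10 min at 34 °C, then 10 nM tritiated substrate was added for 10 min. Uptake was stopped with ice-cold buffer and filtered on GF/B. Nonspecific uptake used 10 μM nomifensine (DA) or 10 μM fluoxetine (5-HT). Duplicates; IC50 by curve fit; Ki by Cheng-Prusoff.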

Assay [2] concerns the target T1, Neuronal acetylcholine receptor; alpha4/beta2 (Rattus norvegicus, UniProt P09483+P12390). Kind of assay: Displacement of [3H]nicotine from alpha4beta2 nAChR in rat brain homogenate by liquid scintillation spectrophotometry. Type of assay: tissue-based. Put shortly: (§2)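 Membranes came from whole brain minus cortex and cerebellum, washed in Krebs-HEPES buffer at pH 7.5, 100–140 μg protein per tube. IC50 came from a curve fit; Ki by Cheng-Prusoff. At least four experiments, each in duplicate.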

For assay [3], the target named is Sodium-dependent dopamine transporter (Rattus norvegicus, UniProt P23977). Kind of assay: Inhibition of [3H]DA uptake at DAT in rat brain striatal synaptosomes by liquid scintillation spectrophotometry. Type of assay: subcellular. Put shortly: as §1
Assay [4] addresses T2, Synaptic vesicular amine transporter (Rattus norvegicus, UniProt Q01827). Nature of the assay: Displacement of [3H]MTBZ from VMAT2 in rat whole brain vesicles by liquid scintillation spectrophotometry. In short, it runs like this: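 Vesicles came from rat whole brain minus cerebellum, by hypotonic lysis and 100,000g pelleting, in HEPES/potassium-tartrate/MgSO4 buffer at pH 7.5, 15 μg protein per 100 μl. Final radioligand was 3 nM [3H]MTBZ or [3H]DTBZ, run in duplicate. Samples were filtered on PEI-soaked GF/B. Ki values come from at least four independent experiments.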

Assay [5] in a line: Displacement of [3H]MLA from alpha7 nAChR in rat brain homogenate by liquid scintillation spectrophotometry. Type of assay: tissue-based. Put shortly:
as §2

In assay [6] the target is T2, Synaptic vesicular amine transporter. Kind of assay: Displacement of [3HDTBZ from VMAT2 in rat whole brain vesicles by liquid scintillation spectrophotometry. In short, it runs like this:
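Vesicles came from rat whole brain minus cerebellum, by hypotonic lysis and 100,000g pelleting, in HEPES/potassium-tartrate/MgSO4 buffer at pH 7.5, 15 μg protein per 100 μl. Final radioligand was 3 nM [3H]MTBZ or [3H]DTBZ, run in duplicate. […] Samples were filtered on PEI-soaked GF/B. Ki values come from at least four independent experiments.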

Assay [7] has as its target Synaptic vesicular amine transporter (Homo sapiens, UniProt Q05940). Nature of the assay: Binding affinity to VMAT2 receptor.
Assay [8] deals with T1, Neuronal acetylcholine receptor; alpha4/beta2. Kind of assay: Antagonist activity at alpha4beta2 nAChR in rat brain synaptosomes assessed as inhibition of nicotine-induced 86Rb+ efflux by liquid scintillation spectrophotometry. Type of assay: functional, subcellular.

T1 sequence (P09483 whole entry): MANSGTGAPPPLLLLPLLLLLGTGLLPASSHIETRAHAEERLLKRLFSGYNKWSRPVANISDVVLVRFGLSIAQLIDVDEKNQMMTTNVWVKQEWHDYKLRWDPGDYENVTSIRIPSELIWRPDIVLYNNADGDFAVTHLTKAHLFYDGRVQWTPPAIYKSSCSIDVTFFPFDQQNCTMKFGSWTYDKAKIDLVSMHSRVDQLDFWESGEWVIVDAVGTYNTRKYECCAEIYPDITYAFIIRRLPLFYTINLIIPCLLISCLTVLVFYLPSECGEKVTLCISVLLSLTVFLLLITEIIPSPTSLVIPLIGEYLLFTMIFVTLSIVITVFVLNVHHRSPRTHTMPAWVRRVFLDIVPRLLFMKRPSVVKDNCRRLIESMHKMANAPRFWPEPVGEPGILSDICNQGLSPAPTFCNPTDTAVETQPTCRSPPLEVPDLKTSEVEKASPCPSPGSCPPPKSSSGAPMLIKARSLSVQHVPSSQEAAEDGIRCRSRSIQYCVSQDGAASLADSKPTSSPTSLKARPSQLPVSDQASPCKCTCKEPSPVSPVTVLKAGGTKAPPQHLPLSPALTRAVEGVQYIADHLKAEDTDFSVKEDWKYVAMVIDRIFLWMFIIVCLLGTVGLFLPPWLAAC
T1 sequence (P12390 whole entry): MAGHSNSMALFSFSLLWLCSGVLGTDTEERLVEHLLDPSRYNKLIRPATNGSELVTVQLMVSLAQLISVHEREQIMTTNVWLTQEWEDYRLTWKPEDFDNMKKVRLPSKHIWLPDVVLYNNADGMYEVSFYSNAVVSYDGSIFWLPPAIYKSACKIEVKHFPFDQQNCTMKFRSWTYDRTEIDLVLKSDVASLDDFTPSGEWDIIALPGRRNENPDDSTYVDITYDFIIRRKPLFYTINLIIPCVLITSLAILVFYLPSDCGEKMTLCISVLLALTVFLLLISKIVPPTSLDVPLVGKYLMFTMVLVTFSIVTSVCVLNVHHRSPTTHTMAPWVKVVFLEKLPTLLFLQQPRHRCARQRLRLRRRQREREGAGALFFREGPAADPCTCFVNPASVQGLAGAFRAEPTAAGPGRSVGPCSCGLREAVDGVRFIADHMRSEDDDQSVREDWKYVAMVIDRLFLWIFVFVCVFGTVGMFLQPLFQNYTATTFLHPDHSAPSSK
T2 sequence (Q01827 whole entry): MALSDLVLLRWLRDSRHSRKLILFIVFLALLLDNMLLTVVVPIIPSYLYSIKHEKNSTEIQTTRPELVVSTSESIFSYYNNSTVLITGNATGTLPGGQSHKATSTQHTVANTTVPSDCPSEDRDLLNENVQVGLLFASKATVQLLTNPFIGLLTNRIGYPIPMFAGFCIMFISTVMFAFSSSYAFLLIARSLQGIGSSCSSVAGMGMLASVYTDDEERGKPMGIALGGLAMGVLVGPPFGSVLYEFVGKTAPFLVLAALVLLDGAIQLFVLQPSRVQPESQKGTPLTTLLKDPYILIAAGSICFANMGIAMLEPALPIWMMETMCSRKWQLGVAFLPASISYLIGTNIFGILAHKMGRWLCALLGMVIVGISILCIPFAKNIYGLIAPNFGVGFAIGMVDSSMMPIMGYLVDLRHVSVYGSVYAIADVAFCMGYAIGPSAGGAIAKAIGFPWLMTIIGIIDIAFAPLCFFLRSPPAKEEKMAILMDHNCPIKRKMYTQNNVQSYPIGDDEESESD
Chain of Sodium-dependent dopamine transporter (P23977 whole entry): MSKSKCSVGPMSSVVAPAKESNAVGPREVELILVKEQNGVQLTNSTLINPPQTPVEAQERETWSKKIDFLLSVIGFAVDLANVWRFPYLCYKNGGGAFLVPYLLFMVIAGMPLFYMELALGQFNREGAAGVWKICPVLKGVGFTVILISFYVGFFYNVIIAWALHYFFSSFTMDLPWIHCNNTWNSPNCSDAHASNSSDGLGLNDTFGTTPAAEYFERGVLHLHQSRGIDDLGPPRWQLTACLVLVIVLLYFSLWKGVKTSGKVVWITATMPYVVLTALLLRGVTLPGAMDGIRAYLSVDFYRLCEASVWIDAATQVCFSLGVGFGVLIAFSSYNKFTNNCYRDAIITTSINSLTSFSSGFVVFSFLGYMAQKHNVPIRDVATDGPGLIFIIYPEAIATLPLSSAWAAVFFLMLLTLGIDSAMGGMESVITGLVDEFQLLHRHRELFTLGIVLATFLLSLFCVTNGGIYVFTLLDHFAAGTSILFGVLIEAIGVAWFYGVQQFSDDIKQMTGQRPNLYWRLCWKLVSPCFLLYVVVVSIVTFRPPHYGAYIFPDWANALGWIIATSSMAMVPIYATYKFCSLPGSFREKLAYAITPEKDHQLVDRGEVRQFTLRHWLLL
Chain of Sodium-dependent serotonin transporter (P31652 whole entry): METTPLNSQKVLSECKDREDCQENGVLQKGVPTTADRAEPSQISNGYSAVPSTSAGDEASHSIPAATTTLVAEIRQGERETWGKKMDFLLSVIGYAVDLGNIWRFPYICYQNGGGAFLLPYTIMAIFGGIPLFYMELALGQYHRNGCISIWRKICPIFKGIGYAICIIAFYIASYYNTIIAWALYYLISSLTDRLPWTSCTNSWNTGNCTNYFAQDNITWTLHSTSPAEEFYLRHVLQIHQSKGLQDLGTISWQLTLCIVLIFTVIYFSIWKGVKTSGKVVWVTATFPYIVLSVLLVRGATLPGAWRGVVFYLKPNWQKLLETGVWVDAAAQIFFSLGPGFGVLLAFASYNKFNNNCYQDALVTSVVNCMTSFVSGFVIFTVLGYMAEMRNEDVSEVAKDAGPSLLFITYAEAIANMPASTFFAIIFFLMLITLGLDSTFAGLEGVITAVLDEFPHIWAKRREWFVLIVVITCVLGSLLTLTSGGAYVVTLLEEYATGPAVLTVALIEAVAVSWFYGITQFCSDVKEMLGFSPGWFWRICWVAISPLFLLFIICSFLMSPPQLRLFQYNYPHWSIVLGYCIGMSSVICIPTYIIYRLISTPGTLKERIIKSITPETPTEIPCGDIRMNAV
Chain of Synaptic vesicular amine transporter (Homo sapiens, UniProt Q05940) (Q05940 whole entry): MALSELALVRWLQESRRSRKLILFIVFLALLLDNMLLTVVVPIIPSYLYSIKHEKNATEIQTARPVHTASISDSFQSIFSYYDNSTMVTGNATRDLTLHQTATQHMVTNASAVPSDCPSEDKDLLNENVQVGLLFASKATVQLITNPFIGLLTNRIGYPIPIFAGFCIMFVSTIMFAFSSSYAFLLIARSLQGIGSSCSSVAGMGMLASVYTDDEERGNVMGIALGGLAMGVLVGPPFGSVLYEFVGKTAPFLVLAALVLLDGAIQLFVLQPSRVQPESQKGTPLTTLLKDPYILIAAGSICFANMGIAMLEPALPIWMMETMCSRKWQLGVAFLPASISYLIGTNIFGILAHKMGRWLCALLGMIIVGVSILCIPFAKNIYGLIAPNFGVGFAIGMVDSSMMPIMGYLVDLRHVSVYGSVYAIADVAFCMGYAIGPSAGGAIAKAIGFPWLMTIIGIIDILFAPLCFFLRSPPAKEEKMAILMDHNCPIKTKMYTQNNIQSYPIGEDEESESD

Consider `CCCC(=O)OC(C[C@@H]1CCCC(CC(=O)c2ccccc2)N1C)c1ccccc1` (single isomer, unassigned), for which the pKi is 4.91 in assay [1]; 6.30 in assay [2]; 5.32 in assay [3]; 5.47 in assay [4]; less than 4.00 in assay [5].
For the molecule `CN1C(CC(=O)c2ccccc2)CCC[C@H]1CC(OS(=O)(=O)c1ccc([N+](=O)[O-])cc1)c1ccccc1` (single isomer, unassigned), the pKi in assay [1] is 4.74; in assay [6] it was 5.37; in assay [2], 7.89; in assay [3], 4.70; in assay [5] it was 4.27.
Take `CC(=O)OC(C[C@@H]1CCCC(CC(=O)c2ccccc2)N1C)c1ccccc1` (single isomer, unassigned): the pKi in assay [1] was 4.50; in assay [2], 7.15; in assay [3] it was 5.33; in assay [4], 5.09; in assay [5] it was less than 4.00.
In the case of `CCCCS(=O)(=O)OC(C[C@@H]1CCCC(CC(=O)c2ccccc2)N1C)c1ccccc1` (single isomer, unassigned), the pKi in assay [1] was 5.29; in assay [6], 5.70; in assay [2], 7.96; in assay [3] it was 4.93; in assay [5], 4.39.
Consider `CN1[C@@H](CCc2cccc3ccccc23)CCC[C@H]1CCc1cccc2ccccc12`, for which the pKi in assay [7] is 6.20.
On to `CN1C(CC(=O)c2ccccc2)CCC[C@H]1CC(OS(=O)(=O)c1ccccc1)c1ccccc1` (single isomer, unassigned), for which the pKi in assay [1] was 4.43; in assay [6], 5.46; in assay [2], 8.10; in assay [3], 4.97; in assay [5], 4.46. For the same molecule, the pIC50 in assay [8] was 5.80.
In the case of `CN1C(CC(=O)c2ccccc2)CCC[C@H]1CC(OS(=O)(=O)Cc1ccccc1)c1ccccc1` (single isomer, unassigned), the pKi in assay [1] is 5.34; in assay [6], 5.40; in assay [2], 7.89; in assay [3] it was 4.83; in assay [5] it was 4.33.
For `CC(C)S(=O)(=O)OC(C[C@@H]1CCCC(CC(=O)c2ccccc2)N1C)c1ccccc1` (single isomer, unassigned) the same measures were 4.79, 5.68, 7.82, 5.34 and 4.32.
The corresponding values for `CN1[C@@H](CC(=O)c2ccccc2)CCC[C@H]1C[C@H](OS(=O)(=O)c1cccc2ccccc12)c1ccccc1` are 4.46, 5.39, 7.77, 5.38 and less than 4.00.
Take `Cc1ccc(C(=O)O[C@@H](C[C@@H]2CCC[C@H](CC(=O)c3ccccc3)N2C)c2ccccc2)cc1`: the pKi in assay [1] was 5.82; in assay [2] it was 5.79; in assay [3], 5.69; in assay [4] it was 5.75; in assay [5], less than 4.00.
As for `CN1C(CC(=O)c2ccccc2)CCC[C@H]1CC(OC(=O)c1ccccc1)c1ccccc1` (single isomer, unassigned), the pKi in assay [1] was 5.68; in assay [2] it was 5.54; in assay [3] it was 5.64; in assay [4], 5.82; in assay [5] it was less than 4.00. Further, in assay [8], the pIC50 is 6.07.
Turning to `COc1ccc(C(=O)O[C@@H](C[C@@H]2CCC[C@H](CC(=O)c3ccccc3)N2C)c2ccccc2)cc1`, the pKi is 5.69 in assay [1]; 4.71 in assay [2]; 5.42 in assay [3]; 5.53 in assay [4]; 4.74 in assay [5].
For `CN1[C@@H](CC(=O)c2ccccc2)CCC[C@H]1C[C@H](OC(=O)c1cccs1)c1ccccc1` the same measures were 5.01, 6.07, 5.52, 5.20 and 4.44.
As to `CC(C)C(=O)OC(C[C@@H]1CCCC(CC(=O)c2ccccc2)N1C)c1ccccc1` (single isomer, unassigned), the pKi in assay [1] is 5.97; in assay [2], 7.22; in assay [3], 5.62; in assay [4], 5.58; in assay [5], less than 4.00.
In the case of `Cc1ccc(S(=O)(=O)OC(C[C@@H]2CCCC(CC(=O)c3ccccc3)N2C)c2ccccc2)cc1` (single isomer, unassigned), the pKi in assay [1] was 4.79; in assay [6], 4.97; in assay [2] it was 8.30; in assay [3], 4.54; in assay [5], 4.74. Moreover, in assay [8], the pIC50 was 8.70.
For the molecule `CN1[C@@H](CC(=O)c2ccccc2)CCC[C@H]1C[C@H](OS(=O)(=O)c1cccs1)c1ccccc1`, the pKi is 4.74 in assay [1]; 5.37 in assay [6]; 7.89 in assay [2]; 4.70 in assay [3]; 4.27 in assay [5].
The corresponding values for `CN1C(CC(=O)c2ccccc2)CCC[C@H]1CC(OS(=O)(=O)c1ccc(F)cc1)c1ccccc1` (single isomer, unassigned) are 5.33, 5.52, 7.92, 4.75 and 4.62.
On to `CN1[C@@H](CC(=O)c2ccccc2)CCC[C@H]1C[C@H](OS(=O)(=O)c1ccc2ccccc2c1)c1ccccc1`, for which the negative logarithm of the Ki (pKi) in assay [1] is 5.30; in assay [6], 5.61; in assay [2] it was 8.00; in assay [3], 4.87; in assay [5] it was 4.73.
Consider `CCC(=O)OC(C[C@@H]1CCCC(CC(=O)c2ccccc2)N1C)c1ccccc1` (single isomer, unassigned), for which the pKi in assay [1] is 5.31; in assay [2], 6.82; in assay [3] it was 5.16; in assay [4], 5.32; in assay [5], 5.05.
In the case of `CN1C(CC(=O)c2ccccc2)CCC[C@H]1CC(OS(=O)(=O)c1ccc(Cl)cc1)c1ccccc1` (single isomer, unassigned), the pKi was 5.36 in assay [1]; 5.49 in assay [6]; 7.80 in assay [2]; 4.97 in assay [3]; less than 4.00 in assay [5].
